Screening results deposited in PubChem by Broad Institute.
Hits are enriched below; roughly 1.5% of the tested compounds scored in any of these assays.
MLL AF4-AF9 inh = inhibitors of human MLL-AF4/AF9 interaction. P42568. AlphaScreen, biotin-AF4 peptide binding to FLAG-AF9. inhibition, % at 10 µM. hit rate 0.47% among 350,000. AID 651704;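 active = every replicate reaching a set inhibition limit, whatever the replicate mean, cut at about 25% in these data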;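 also: 0% = plate neutral control median and 100% = total signal loss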
RAD52 inh = blocks human RAD52 DNA annealing | P43351 | recombinant RAD52 DNA annealing, FRET fluorescence | inhibition, % at 18.7 µM | hit rate 0.46% among 360,000;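 active = every replicate showing at least 50% inhibition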
S100A4 inh HTS = inhibitors of human S100A4 binding to myosin IIA peptide | P26447 | S100A4/TAMRA-MyoIIA peptide fluorescence polarization | inhibition, % at 10.7 µM | hit rate 0.14% among 360,000 | AID 652163;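 active = mean inhibition of at least 70% across replicates, with every replicate also reaching that level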
Target sequence (P26447 whole entry, looked up): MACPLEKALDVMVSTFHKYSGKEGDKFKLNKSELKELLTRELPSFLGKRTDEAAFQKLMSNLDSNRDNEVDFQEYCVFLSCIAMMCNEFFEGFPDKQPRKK
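System – human S100A4 monomer protein, biochemical binding assay · Buffer or medium – Calcium-containing HEPES buffer, pH 7.2 · Timing – 5 min between mix addition and reading · Also added – TAMRA-labelled myosin IIA heavy-chain peptide probe, 5 nM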
RAD54 branch = blocks human RAD54 Holliday junction branch migration | Q92698 | FAM/BHQ fluorescence | inhibition, % at 10.4 µM | hit rate 0.14% among 360,000 | AID 602329;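 active = mean normalized replicate activity at least 40 and at least half of replicates scoring 40 or more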;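 also: 0% = median of neutral control wells and 100% = median of positive control wells; inhibitors cause a drop in the FAM fluorescence signal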
dFosB activator = mouse delta FosB homodimer activation; hit rate 0.99% among 340,000; activation, % at 25 µM; purified delta FosB, TAMRA-CDK5 oligo fluorescence polarization; percent of positive-control signal above neutral wells; AID 493131;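 active = mean activation above about 17%, with every replicate also reaching it, limit read from the data, passing the limit was not always enough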
Target sequence (P13346 whole entry, looked up): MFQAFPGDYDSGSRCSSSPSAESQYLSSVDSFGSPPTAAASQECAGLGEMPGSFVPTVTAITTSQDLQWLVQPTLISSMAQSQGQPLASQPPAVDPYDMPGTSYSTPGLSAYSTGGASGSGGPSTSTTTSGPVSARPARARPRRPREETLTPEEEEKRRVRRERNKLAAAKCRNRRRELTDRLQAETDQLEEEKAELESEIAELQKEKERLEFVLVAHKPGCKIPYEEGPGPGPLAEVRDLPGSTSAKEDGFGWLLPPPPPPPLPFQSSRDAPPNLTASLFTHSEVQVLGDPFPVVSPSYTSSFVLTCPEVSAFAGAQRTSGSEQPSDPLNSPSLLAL
* hit, by the source's call; i = inactive; x = no result given; ! = a repeat was not active.

SMILES	MLL AF4-AF9 inh	RAD52 inh	S100A4 inh HTS	RAD54 branch	dFosB activator
COc1ccc(-c2cc(C(F)(F)F)nc(SCC(=O)Nc3sc4c(c3C#N)CCC4)n2)cc1	7.5	-26.6	3.3	x	-1.9
C[C@H]1CN([C@@H](C)CO)C(=O)c2cccc(NC(=O)Nc3cccc4ccccc34)c2O[C@H]1CN(C)C	4.2	8.2	17.5	x	x
C[C@@H]1CCCCO[C@@H](CN(C)C)[C@H](C)CN([C@@H](C)CO)C(=O)c2cc(NC(=O)Nc3ccc(C(F)(F)F)cc3)ccc2O1	0.9	52.7*	2.5	6.1	x
C[C@@H]1CN([C@H](C)CO)C(=O)c2cc(NC(=O)Cn3cnnn3)ccc2O[C@@H]1CN(C)Cc1ccc(Cl)c(Cl)c1	3.0	-0.7	-14.1	-14.9	x
CO[C@H]1CN(C)C(=O)c2ccc(NC(=O)NC(C)C)cc2OC[C@@H](C)N(C(=O)NC(C)C)C[C@H]1C	0.7	20.6	88.9*	-5.6	x
c1cc2ccc3ccc(CN4CCOCC4)c4ccc(c1)c2c34	x	x	x	38.1	30.5*
CCCC#Cc1ccc2c(c1)O[C@H](CN(C)CCC)[C@@H](C)CN([C@H](C)CO)S2(=O)=O	-0.1	11.3	-0.8	0.1	x
O=C(NCCc1ccccc1)c1ccc(S(=O)(=O)N2CCCCC2)cc1	-2.0	-11.9	-3.8	1.8	x
COCC(=O)Nc1ccc2c(c1)C(=O)N(C)C[C@@H](OC)[C@H](C)CN(C(C)=O)[C@H](C)CO2	-2.6	3.8	5.3	-1.6	x
C[C@H](CO)N1C[C@H](C)[C@@H](CN(C)C(=O)Nc2ccc(N3CCN(C)CC3)cc2)OCc2cn(nn2)CCCC1=O	9.7	66.5*!	18.4	5.4	x
CO[C@H](CN(C)C(=O)c1cnccn1)[C@H](C)CN([C@H](C)CO)S(=O)(=O)c1ccc(Cl)cc1	-5.8	-5.3	-11.4	-18.4	x
COc1ccccc1-c1ccc2n(c1=O)C[C@@H]1[C@@H](CO)[C@H](C(=O)N(C)C)N(C(=O)c3cccnc3)[C@H]21	-5.8	-11.2	15.4	4.0	x
C[C@@H]1CN([C@@H](C)CO)C(=O)Cc2cc(NS(=O)(=O)c3cn(C)cn3)ccc2O[C@H]1CN(C)S(=O)(=O)c1cn(C)cn1	0.8	7.6	0.6	1.9	x
COCCn1cnc2c1c(=O)n(CC(=O)Nc1cc(C)on1)c(=O)n2Cc1ccccc1	x	x	x	2.0	-7.9
O=C(C[C@H]1C=C[C@H](NC(=O)CC2CC2)[C@@H](CO)O1)NCC(F)(F)F	2.4	-1.0	-0.5	-1.4	x
Cc1cccc(S(=O)(=O)N2CCCCN3[C@H](C2)[C@H](c2ccc(-c4ccccc4)cc2)[C@@H]3CO)c1	-4.8	-20.3	7.1	4.7	x
COc1cccc(S(=O)(=O)Nc2ccc3c(c2)[C@@H]2C[C@@H](CC(=O)NC4CCCCC4)O[C@@H](CO)[C@@H]2O3)c1	0.3	0.2	-12.6	1.2	x
CN1c2ccc(C3=CCCCC3)cc2[C@H]2[C@H](CCN2C(=O)C2CC2)[C@@H]1CO	68.8*	-63.9	14.2	x	x
CCn1c(=O)c(C(=O)Nc2ncccc2C)c(O)c2ccccc21	0.1	-5.7	-0.9	x	-34.3
O=c1cc(OCc2ccccc2)cc[nH]1	74.8*	-3.7	-0.4	-4.8	4.1
C[C@H](CO)N1C[C@H](C)[C@@H](CN(C)C(=O)Nc2ccc(F)cc2)OCCCC[C@H](C)Oc2ccc(NC(=O)Nc3ccc4c(c3)OCO4)cc2C1=O	48.7*	6.5	-35.1	0.2	x
O=C(Cc1ccccc1)Nc1ccc(N2CCCC2)cc1	x	x	x	0.2	68.1*
CCN1CCCC1CNC(=O)c1cc2c(-c3ccc(Cl)cc3)nn(C)c2s1 (stereo unspecified)	x	x	x	51.4*	-37.0
Cc1ccc(NC(=O)NNC(=O)c2cc3ccccc3cc2O)cc1	-6.7	-44.7	65.0	-2.4	93.1*
C[C@@H]1CCCCO[C@@H](CN(C)Cc2ccc(C(F)(F)F)cc2)[C@@H](C)CN([C@@H](C)CO)C(=O)c2cc(NC(=O)CCCN(C)C)ccc2O1	9.2	32.8	17.5	17.4	x
SMILES	MLL AF4-AF9 inh	RAD52 inh	S100A4 inh HTS	RAD54 branch	dFosB activator
CC(C)CN(C(=O)c1cccc(S(=O)(=O)N2CCN(Cc3ccccc3)CC2)c1)C1CCS(=O)(=O)C1 (stereo unspecified)	27.7*	15.0	-1.7	-7.7	-6.0
Cc1ccc(S(=O)(=O)N2[C@@H]3CNC[C@H]2C3c2ccc(-c3cccc(C)c3)cc2)cc1 (stereo partly specified)	4.0	51.4*!	6.3	x	x
C[C@@H]1CN([C@@H](C)CO)C(=O)c2cc(NS(=O)(=O)c3cccs3)ccc2O[C@@H](C)CCCCO[C@H]1CN(C)Cc1ccc2c(c1)OCO2	x	x	x	12.6	x
C[C@@H]1CN([C@@H](C)CO)C(=O)c2cc(/C=C/c3ccccc3)cnc2O[C@H]1CN(C)S(=O)(=O)c1cccs1	-0.3	-3.6	94.4*	-1.0	x
CCC(=O)N1C[C@@H](C)[C@H](OC)CN(C)C(=O)c2ccc(NC(=O)C3CC3)cc2OC[C@@H]1C	-2.4	-4.0	-2.0	-3.7	x
CCCNC(=O)N1CC2(CN(CC3CCCCC3)C2)c2c(n(C)c3cc(OC)ccc23)[C@@H]1CO	32.6*	21.8	-4.3	x	x
C[C@@H]1CN([C@@H](C)CO)C(=O)c2cccc(NC(=O)Nc3ccccc3)c2O[C@H]1CN(C)Cc1ccc(C(=O)O)cc1	-1.0	0.3	0.6	-17.3	x
CCOC(=O)c1cnc(SCc2nc(N)nc(Nc3ccc(C)cc3)n2)nc1N	x	x	x	-0.3	48.1*
Cc1cc2c([nH]c3ccccc32)c(C)n1	0.6	12.5	-0.6	33.8	-4.9
C[C@H]1CN([C@@H](C)CO)C(=O)c2c(c3ccccc3n2C)-c2ccccc2CO[C@H]1CN(C)Cc1ccc(Cl)c(Cl)c1	0.9	1.0	-0.5	x	x
COc1cccc(NC(=O)Nc2ccc3c(c2)C(=O)N(C)C[C@@H](OC)[C@H](C)CN[C@@H](C)CO3)c1	12.7	54.1*	-7.7	10.6	x
Cc1ccc2oc(C(=O)NCc3ccccc3)cc(=O)c2c1	0.1	-7.3	0.7	2.4	14.7
COc1ccc(S(=O)(=O)N2CCCCN3[C@@H](CO)[C@@H](c4ccc(C5=CCCCC5)cc4)[C@@H]3C2)cc1	2.8	50.4*	0.8	-12.0	x
Cc1noc(C)c1NC(=O)N(C)C[C@H]1Oc2cc(C#CCC3CCCC3)ccc2S(=O)(=O)N([C@H](C)CO)C[C@H]1C	37.3*	-6.2	10.0	3.2	x
CN(C)C(=O)[C@@H]1[C@@H](CO)[C@@H]2Cn3c(cccc3=O)[C@@H]2N1CC1CCCCC1	-1.8	-3.2	-2.8	x	x
CC(=O)c1sc(NC(=O)c2ccccc2F)nc1-c1ccccc1	-0.9	-24.8	-1.6	x	-10.6
CN(C)CC/C=C1/c2ccccc2Sc2ccc(Cl)cc21	26.9*!	41.4	-2.5	9.4	13.1
CC(=O)N[C@@H]1CC[C@H](CCNC(=O)C2CC2)O[C@@H]1CO	-2.2	-4.0	-3.4	3.0	x
